The test system of assay [1] is A549. In words: Cytotoxicity against human A549 cells by SRB assay. Type of assay: functional, cell-based. (Sulforhodamine B stains cellular protein and so reports cell mass.)
Assay [2] has as its system P388. The assay can be described thus: Cytotoxicity against mouse P388 cells by tetrazolium-formazan assay. It is filed as functional, cell-based.
Assay [3] is filed under the species Bos taurus. In words: Inhibition of calf thymus topoisomerase 1-mediated pBR322 relaxation at 200 uM after 30 mins by agarose gel electrophoresis. The procedure, abridged:
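Topoisomerase I and compound incubated 30 min at 37 °C in topoisomerase I buffer with 0.01% BSA. Reactions were stopped with 10% SDS and loading dye. Products were resolved on a 0.8% agarose gel in TAE for 35 min at 120 V, stained with ethidium bromide at room temperature and photographed under UV.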

Assay [4] in a line: Cytotoxicity against human LO2 cells by SRB assay. It is filed as cell-based. Particulars: L02.
For assay [5], the species on record is Bos taurus. In words: Inhibition of calf thymus topoisomerase 1-mediated pBR322 relaxation at 100 uM after 30 mins by agarose gel electrophoresis. The method in brief: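 Topoisomerase I and compound were incubated 30 min at 37 °C in topo I buffer with 0.01% BSA. Reactions were stopped with SDS and loading dye, then run on 0.8% agarose in TAE for 35 min at 120 V, stained with ethidium bromide and imaged under UV.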

Assay [6] concerns the target DNA topoisomerase 2-alpha (Homo sapiens) (UniProt P11388). In words: Inhibition of human topoisomerase 2a-mediated kinetoplast decatenation at 100 uM after 30 mins by agarose gel electrophoresis. The procedure, abridged: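 ATP-dependent kDNA decatenation by 1 unit human topo IIα. Incubated 30 min at 37 °C in 50 mM Tris-HCl pH 8, 150 mM NaCl, 10 mM MgCl2, 2 mM ATP and 0.5 mM DTT. Stopped with SDS, run on 0.8% agarose in TAE for 50 min at 120 V, stained with ethidium bromide and imaged under UV.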

Assay [7] can be described thus: Binding affinity to Poly(dAdT).Poly(dAdT) (unknown origin). The procedure, abridged: (§1)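 Fluorescence titration in 20 mM sodium phosphate pH 7.0 at 20 ± 1 °C. Compound held at 3 × 10^-6 M while polydeoxynucleotide was varied from 0 to 6.32 × 10^-5 M. Ka was obtained by nonlinear curve fitting of the data. The ratio line is the GC-polymer Ka divided by the AT-polymer Ka.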

The test system of assay [8] is DNA. In words: Binding affinity to calf thymus DNA at 20 uM after 1 hr by fluorimetric analysis. It is filed as nucleic-acid assay. The settings on record: Bos taurus; 10 uM; in the assay text read “at 10 uM” for “at 20 uM”. The method in brief:
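Fluorescence quenching with increasing calf thymus DNA in 20 mM Tris-HCl pH 7.5 containing 1% DMSO (v/v). Mixtures were stirred for 1 h at 25 °C in the dark before each spectrum was recorded. Kb came from nonlinear fitting of fluorescence intensity against DNA concentration.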

Assay [9] can be described thus: Binding affinity to Poly(dGdC).Poly(dGdC) (unknown origin). The method in brief: as §1
Assay [10] deals with DNA. The assay can be described thus: Binding affinity to calf thymus DNA at 20 uM by circular dichroism analysis. It is filed as nucleic-acid assay. Particulars: Bos taurus. The procedure, abridged:
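Circular dichroism spectra of compound with calf thymus DNA in 20 mM Tris-HCl pH 7.5 containing 1% DMSO (v/v). Recorded in a 1 cm quartz cell over 240–300 nm.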

Assay [11] can be described thus: Selectivity ratio of Ka for Poly(dGdC).Poly(dGdC) (unknwon origin) to Ka for Poly(dAdT).Poly(dAdT) (unknown origin). The procedure, abridged: as §1
Assay [12] in a line: Binding affinity to 5'TGCGCA3'/3'ACGCGT5' (unknown origin).
A short description of assay [13]: Binding affinity to 5'ACGCCT3'/3'TGCGGA5' (unknown origin).
Assay [14] in a line: Binding affinity to 5'ACCGGT3'/3'TGGCCA5' (unknown origin).
The nature of assay [15]: Binding affinity to 5'ACCCCT3'/3'TGGGGA5' (unknown origin).
Assay [16] can be described thus: Binding affinity to 5'ATGCGCAT3'/3'TACGCGTA5' (unknown origin).
The nature of assay [17]: Binding affinity to 5'ACGGCT3'/3'TGCCGA5'(unknown origin).
Assay [18] is described as follows: Binding affinity to 5'TGGCGA3'/3'ACCGCT5' (unknown origin).
The nature of assay [19]: Binding affinity to 5'ACCCGT3'/3'TGGGCA5' (unknown origin).

From ChEMBL document CHEMBL2331412, “Oxo-heterocyclic fused naphthalimides as antitumor agents: synthesis and biological evaluation” (Eur J Med Chem, 2013) come the findings set out here.

pIC50: −log10 of the molar value. Active and inactive are the calls of the source. No cut-off for these calls is given here. A value given as a limit tells only on which side of the number the result lay.

Sequence of DNA topoisomerase 2-alpha (Homo sapiens) (P11388 whole entry): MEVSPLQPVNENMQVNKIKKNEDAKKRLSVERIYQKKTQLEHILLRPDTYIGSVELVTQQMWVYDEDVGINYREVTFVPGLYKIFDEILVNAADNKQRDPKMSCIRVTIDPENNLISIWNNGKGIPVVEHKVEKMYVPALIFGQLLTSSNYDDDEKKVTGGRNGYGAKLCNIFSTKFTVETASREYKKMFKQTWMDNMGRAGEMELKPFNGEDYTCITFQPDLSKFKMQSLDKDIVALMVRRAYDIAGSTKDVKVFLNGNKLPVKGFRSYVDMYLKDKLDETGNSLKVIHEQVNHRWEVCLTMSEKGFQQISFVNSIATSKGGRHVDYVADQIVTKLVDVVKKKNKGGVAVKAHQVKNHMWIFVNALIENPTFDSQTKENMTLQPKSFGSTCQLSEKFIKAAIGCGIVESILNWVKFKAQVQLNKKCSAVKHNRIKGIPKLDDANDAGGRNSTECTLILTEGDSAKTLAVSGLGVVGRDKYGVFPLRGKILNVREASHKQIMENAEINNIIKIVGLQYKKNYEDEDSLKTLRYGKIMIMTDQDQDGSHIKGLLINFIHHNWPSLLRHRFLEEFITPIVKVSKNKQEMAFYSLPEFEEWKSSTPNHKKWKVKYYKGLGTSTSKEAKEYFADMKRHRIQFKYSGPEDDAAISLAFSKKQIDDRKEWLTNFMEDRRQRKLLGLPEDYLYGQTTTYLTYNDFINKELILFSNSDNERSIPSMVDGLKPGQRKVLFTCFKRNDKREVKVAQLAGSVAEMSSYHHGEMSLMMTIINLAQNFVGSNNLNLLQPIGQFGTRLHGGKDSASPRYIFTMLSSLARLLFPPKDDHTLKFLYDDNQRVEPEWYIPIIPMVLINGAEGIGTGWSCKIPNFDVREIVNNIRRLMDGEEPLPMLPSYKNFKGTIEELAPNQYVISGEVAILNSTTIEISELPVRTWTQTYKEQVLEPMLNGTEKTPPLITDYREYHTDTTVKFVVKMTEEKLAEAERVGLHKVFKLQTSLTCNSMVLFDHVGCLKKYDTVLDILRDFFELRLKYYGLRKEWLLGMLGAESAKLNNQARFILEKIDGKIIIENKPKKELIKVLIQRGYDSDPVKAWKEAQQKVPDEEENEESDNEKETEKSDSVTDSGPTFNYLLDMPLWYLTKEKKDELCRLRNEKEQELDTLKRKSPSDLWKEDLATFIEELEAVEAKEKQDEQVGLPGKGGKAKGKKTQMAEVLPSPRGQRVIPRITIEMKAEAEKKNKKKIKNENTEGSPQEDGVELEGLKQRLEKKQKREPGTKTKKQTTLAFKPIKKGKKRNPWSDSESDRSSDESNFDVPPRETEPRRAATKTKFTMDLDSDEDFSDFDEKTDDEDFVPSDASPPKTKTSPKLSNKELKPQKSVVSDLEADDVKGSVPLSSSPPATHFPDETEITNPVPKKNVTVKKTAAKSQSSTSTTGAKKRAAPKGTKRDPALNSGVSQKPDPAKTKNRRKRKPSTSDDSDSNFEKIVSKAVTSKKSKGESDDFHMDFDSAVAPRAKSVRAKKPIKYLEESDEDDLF

Regarding `CN(C)CCN1C(=O)c2cccc3c2c(cc2nc(-c4ccccc4)sc23)C1=O`, the pIC50 (in general, −log10 of the IC50, conventionally taken in molar units) is 7.07 in assay [1] and 6.18 in [2].
For `CC[C@@]1(O)C(=O)OCc2c1cc1n(c2=O)Cc2cc3ccccc3nc2-1`, the inhibition entry in assay [3] was “Active”.
In the case of `COc1ccc(-c2nc3cc4c5c(cccc5c3o2)C(=O)N(CCN(C)C)C4=O)cc1`, the pIC50 in assay [4] was 5.47; in assay [1], 5.18; in [2], 5.89.
As to `CCCCn1c(=O)c2ccc3oc4ccccc4c4ccc(c1=O)c2c34`, the pIC50 was less than 4.00 in assay [4], 5.27 in [1] and less than 4.00 in assay [2].
In the case of `COc1cc([C@@H]2c3cc4c(cc3[C@@H](O[C@@H]3O[C@@H]5CO[C@@H](C)O[C@H]5[C@H](O)[C@H]3O)[C@H]3COC(=O)[C@H]23)OCO4)cc(OC)c1O`, the “Topoisomerase 1 relaxation inhibition (qualitative)” value in [5] is “Active”. Besides, the “Inhibition (qualitative)” value in assay [6] is “Active”.
For `O=c1c2ccc3oc4ccccc4c4ccc(c(=O)n1CCN1CCNCC1)c2c34`, the pIC50 is 4.94 in assay [4], 4.54 in assay [1] and 5.34 in [2].
As to `CN(C)CCN1C(=O)c2cccc3cc(N)cc(c23)C1=O` [AMONAFIDE], in assay [4], the pIC50 is 5.30. The “Inhibition (qualitative)” value in assay [6] is “Active”.
With `CN(C)CCN1C(=O)c2cccc3c2c(cc2c4ccccc4oc32)C1=O`, in assay [5], the “Topoisomerase 1 relaxation inhibition (qualitative)” value was “Active”. For the same compound, the pIC50 was 5.30 in assay [4], 6.44 in assay [1] and 6.19 in assay [2]. For the same compound, the results for the Ka in assay [7], in assay [8] and in assay [9] were 5 ×10⁶ /M, 2.89 ×10⁵ /M and 6.36 ×10⁶ /M, respectively. In [6], the “Inhibition (qualitative)” value was “Active”. The outcome in [10] was Active.
`CN(C)CCN1C(=O)c2cccc3c2c(cc2nc(-c4ccccc4)oc23)C1=O`: the pIC50 in [4] is 5.52; in assay [1] it was 6.28; in assay [2], 5.60.
For `CCCCN1C(=O)c2cccc3c2c(cc2c4ccccc4sc32)C1=O`, the negative logarithm of the IC50 (pIC50) in assay [1] was 5.87; in [2] it was 6.13.
For `O=C1c2cccc3c2c(cc2c4ccccc4sc32)C(=O)N1CCN1CCNCC1`, the pIC50 in [1] was 4.93; in assay [2] it was 4.14.
Regarding `CN(C)CCN1C(=O)c2cccc3c2c(cc2c4ccccc4sc32)C1=O`, in assay [5], the “Topoisomerase 1 relaxation inhibition (qualitative)” value was “Active”. The compound also showed a pIC50 in assay [4] of 6.05. The Ka came out at 8 ×10⁶ /M in [7], 1.1 ×10⁵ /M in assay [8] and 7.6 ×10⁷ /M in assay [9]. In addition, the “Inhibition (qualitative)” value in assay [6] was “Active”. In addition, the outcome in assay [10] was Active. In addition, in assay [11], the Selectivity ratio is 10.
As for `CN(C)CCn1c(=O)c2ccc3oc4ccccc4c4ccc(c1=O)c2c34`, the “Topoisomerase 1 relaxation inhibition (qualitative)” value in assay [5] is “Active”. Further, the Ka came to 1.28 ×10⁵ /M in [12]; 6.9 ×10³ /M in assay [13]; 1.12 ×10⁵ /M in assay [14]; 1.32 ×10⁵ /M in [7]; 1.72 ×10⁵ /M in assay [15]; 8 ×10⁴ /M in assay [16]. The Ka was 5.9 ×10³ /M in assay [17]; 1.45 ×10⁵ /M in assay [8]; 6.89 ×10⁵ /M in [9]; 8.4 ×10⁴ /M in [18]; 1.2 ×10⁴ /M in assay [19]. For the same compound, the pIC50 was 5.39 in assay [4], 6.21 in assay [1] and 5.95 in [2]. The “Inhibition (qualitative)” value in assay [6] was “Active”. Also, in assay [10], the result was Active.
In the case of `CN(C)CCCn1c(=O)c2ccc3sc4ccccc4c4ccc(c1=O)c2c34`, the pIC50 was 6.72 in assay [1] and 6.20 in assay [2].
On the same counts, the results for `COc1ccc(-c2nc3cc4c5c(cccc5c3s2)C(=O)N(CCN(C)C)C4=O)cc1` are 7.80 and 6.37.
For `CN(C)CCCN1C(=O)c2cccc3c2c(cc2c4ccccc4oc32)C1=O`, the pIC50 in [4] is 5.18; in [1] it was 6.13; in [2], 6.77.
As for `CN(C)CCCn1c(=O)c2ccc3oc4ccccc4c4ccc(c1=O)c2c34`, the pIC50 in [4] was 4.99; in assay [1], 4.01; in assay [2] it was 5.46.
With `CN(C)CCN1C(=O)c2cccc3c2c(cc2nc(-c4ccc(Cl)cc4)oc23)C1=O`, the pIC50 in [4] was less than 4.00; in [1], 4.14; in assay [2], 4.70.
Take `COc1ccccc1-c1nc2cc3c4c(cccc4c2o1)C(=O)N(CCN(C)C)C3=O`: the pIC50 in [4] was 5.72; in assay [1] it was 6.05; in assay [2], 5.89.
`Cc1ccc(-c2nc3cc4c5c(cccc5c3o2)C(=O)N(CCN(C)C)C4=O)cc1`: the results for the pIC50 in assay [4], in assay [1] and in assay [2] were 5.17, 4.46 and 4.71, respectively.
On the same counts, the results for `CCCCN1C(=O)c2cccc3c2c(cc2c4ccccc4oc32)C1=O` are less than 4.00, 5.85 and less than 4.00.
On to `CCCCn1c(=O)c2ccc3sc4ccccc4c4ccc(c1=O)c2c34`, for which the pIC50 in assay [1] was 6.06; in assay [2], 5.92.
Taken in the same sequence, the figures for `CN(C)CCCN1C(=O)c2cccc3c2c(cc2c4ccccc4sc32)C1=O` were 6.60 and 6.49.
Turning to `Cc1ccc(-c2nc3cc4c5c(cccc5c3s2)C(=O)N(CCN(C)C)C4=O)cc1`, the pIC50 is 6.38 in [1] and 6.21 in assay [2].
Taken in the same sequence, the figures for `O=c1c2ccc3sc4ccccc4c4ccc(c(=O)n1CCN1CCNCC1)c2c34` were 4.00 and less than 4.00.
Turning to `CN(C)CCn1c(=O)c2ccc3sc4ccccc4c4ccc(c1=O)c2c34`, the “Topoisomerase 1 relaxation inhibition (qualitative)” value in [5] is “Active”. For the same compound, the Ka in assay [12] is 3.33 ×10⁶ /M; in assay [13], 1.92 ×10⁵ /M; in assay [14], 4 ×10⁵ /M; in assay [7], 4.48 ×10⁵ /M; in assay [15], 1.89 ×10⁵ /M; in assay [16], 4.76 ×10⁵ /M. Besides, the Ka in [17] was determined as 3 ×10⁴ /M; in assay [8], 9.7 ×10⁴ /M; in [9], 4.76 ×10⁶ /M; in assay [18], 2.13 ×10⁵ /M; in assay [19], 9.09 ×10⁵ /M. The compound further had a pIC50 in assay [4] of 5.39. Also, the “Inhibition (qualitative)” value in [6] was “Active”. Also, the outcome in assay [10] was Active. The Selectivity ratio in assay [11] is 10.
`CN(C)CCN1C(=O)c2cccc3c2c(cc2nc(-c4ccc([N+](=O)[O-])cc4)oc23)C1=O`: the figures for the pIC50 in assay [4], in assay [1] and in [2] were less than 4.00, 4.75 and 4.00, respectively.
